GPR7 antagonist = antagonists of human GPR7 (neuropeptides B/W receptor 1); hit rate 1.1% among 290,000; GPR7-expressing cells, fluorescence antagonist assay; inhibition, % at 4.4 µM; P48145; in the data active = inhibition above about 16%, passing the limit was not always enough;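 also: cells stimulated with the agonist NPW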
CHO parental Ca = counter-screen: ATP calcium response change in parental CHO cells; AID 463079; hit rate 0.63% among 330,000; parental CHO-K1, ATP-induced calcium, Fluo-8 fluorescence; inhibition, % at 5.6 µM;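 active = inhibition above that plate's mean sample inhibition plus 3 SD, cut at about 26% in these data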
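Test system: parental CHO cells; detection: calcium-sensitive Fluo-8 fluorescence; evaluation: percent inhibition of calcium signal; also added: ATP as calcium-mobilizing challenge; repeats: one well per compound; control set: ATP-challenged DMSO wells low, unchallenged DMSO wells high; compound: single nominal dose of 5.6 µM per compound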
TAAR1 ag = human TAAR1 agonism. Q96RJ0. CHO RD-HGA16 TAAR1, Fluo-8 calcium fluorescence; vehicle wells 0%, saturating PEA agonist 100%. activation, % at 3 µM. hit rate 0.99% among 360,000. AID 624467;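 active = activation above the mean activation of all test compounds in the run plus 3 SD, cut at about 38% in these data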
Target sequence (Q96RJ0 whole entry, looked up): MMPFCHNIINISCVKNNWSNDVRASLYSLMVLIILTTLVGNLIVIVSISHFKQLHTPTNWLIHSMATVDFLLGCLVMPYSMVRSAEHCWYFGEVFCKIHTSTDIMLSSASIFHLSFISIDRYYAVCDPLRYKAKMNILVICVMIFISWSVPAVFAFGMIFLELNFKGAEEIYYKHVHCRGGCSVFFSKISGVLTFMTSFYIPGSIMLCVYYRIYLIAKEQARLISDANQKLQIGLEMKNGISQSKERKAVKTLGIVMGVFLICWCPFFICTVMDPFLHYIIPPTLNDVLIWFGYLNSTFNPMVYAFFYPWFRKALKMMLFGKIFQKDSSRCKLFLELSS
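System: CHO-derived RD-HGA16 cells with stable Gα16 and human TAAR1. Times: 17-24 h plating, Fluo-8 75 min 37 °C, 30 min RT. Measured by: calcium-sensitive Fluo-8 signal, excitation 470-495, emission 515-575 nm. Read-out basis: % activation relative to PEA EC100 response. Control set: DMSO and PEA EC100. Repeats: no replicates (n 1).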
OX1R antag-1 = OX1R (human) antagonism. O43613. OX1R-expressing cells, FRET antagonist read-out. inhibition, % at 6.6 µM. hit rate 1.8% among 330,000. AID 485270; in the data active = inhibition mostly above about 38%, no sharp cut-off; inactive = mostly below about 40%
TAAR1 antag = human TAAR1 antagonism; Q96RJ0; CHO RD-HGA16 TAAR1, Fluo-8 calcium fluorescence, antagonist; inhibition, % at 3 µM; hit rate 1.5% among 360,000; AID 624466;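 active = inhibition above a per-plate cutoff, the mean inhibition of test compounds on that plate plus 3 SD, cut at about 49% in these data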
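System: RD-HGA16 CHO cells with stable hTAAR1 and Gα16 | Probe or stimulus: EC80 β-phenethylamine stimulus | Dosing: 3 µM, single point | Times: Dye loading 75 min at 37 °C, then 30 min room temperature | Measured by: Fluo-8 calcium-sensitive fluorescence | Read-out basis: % inhibition of agonist calcium response | Replicates: n of 1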
OX1R antag-2 = human HCRTR1 antagonism; CHO/OX1R cells, Fluo-8 calcium fluorescence, orexin A; inhibition, % at 5 µM; hit rate 0.43% among 330,000; AID 434989;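 active = inhibition above its plate's threshold, mean inhibition of all tested compounds on the plate plus 3 SD, cut at about 37% in these data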
GPR7 antag conf = human GPR7 antagonism, confirmation assay | GPR7-expressing cells, calcium fluorescence antagonist mode | hit rate 52% among 2,400 | AID 1952 | inhibition, % at 4.4 µM | shares compounds with GPR7 antagonist; in the data active = inhibition above about 24%;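 also: stimulated with the GPR7 agonist NPW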
MCHR1 antagonist = MCHR1 (human) antagonism in GPR7 counter-screen | shares compounds with GPR7 antagonist | MCHR1-expressing cells, fluorescence antagonist assay | inhibition, % at 4.4 µM | hit rate 62% among 2,400
nonsel antag count = nonselective antagonism, TAAR1 counter-screen | shares compounds with TAAR1 antag | counterscreen cell line, calcium fluorescence, antagonist mode | inhibition, % at 3 µM | hit rate 77% among 2,400 | AID 651780;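 also: CHO-Ga16 host cells stimulated with ATP at an EC80 level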
TAAR1 ant conf = human TAAR1 antagonism, confirmed. TAAR1-expressing cells, fluorescence antagonist read-out. inhibition, % at 3 µM. shares compounds with TAAR1 antag. AID 651785. hit rate 40% among 2,400; in the data active = inhibition above about 49%;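 also: CHO-Ga16 host cells challenged with agonist PEA near its EC80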
Ga16 nonsel ag = counter-screen for TAAR1 antagonists: nonselective Ga16 agonists | shares compounds with TAAR1 antag | Ga16-expressing cells, calcium fluorescence, agonist counterscreen | activation, % at 3 µM | hit rate 18% among 2,400 | AID 651953; in the data active = activation above about 12%
TAAR1 ag counter = activates human TAAR1 in antagonist counter-screen | shares compounds with TAAR1 antag | hTAAR1 cell line, fluorescence activation, agonist mode | activation, % at 3 µM | hit rate 2% among 2,400; in the data active = activation above about 37%;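 also: CHO cells stably expressing TAAR1 with calcium dye readout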
Large screens that a line does not name were inactive (follow-up assays come after a bar, where shown). Most compounds without a hit are left out; they make up all but 4.5% or so of the library. Rule as the data show it, unless noted: active = inhibition above about 22%; inactive = the rest.

O=C(Nc1ccc(Cl)c(Cl)c1)c1ccco1	none
O=P(NC(c1ccccc1)c1ccccc1)(Oc1ccccc1)Oc1ccccc1	GPR7 antagonist 26.1, TAAR1 antag 63.9 | GPR7 antag conf 31.5 | MCHR1 antagonist 47.1 | nonsel antag count 31.7 | TAAR1 ant conf 64.5 | Ga16 nonsel ag inactive | TAAR1 ag counter inactive
Cc1nc2cc(C(F)(F)F)ccc2n1C1CCN(Cc2nnnn2Cc2cccs2)CC1	GPR7 antagonist 32.2, CHO parental Ca 61.3, OX1R antag-2 43.4 | GPR7 antag conf 46.5 | MCHR1 antagonist 38.2
COc1ccccc1[As](=O)(O)CC(O)COc1ccc(Cl)cc1Cl (stereo not given)	none
O=C(NCCN1CCC2(CC1)C(=O)NCN2c1ccccc1)c1cccs1	none (no result: GPR7 antagonist, CHO parental Ca, OX1R antag-1, OX1R antag-2)
c1cc2n(c1)-c1c(ccc3c1OCO3)CNC2c1ccc2c(c1)OCO2 (stereo not given)	GPR7 antagonist 24.6 | GPR7 antag conf 49.1 | MCHR1 antagonist 29.6
O[C@@H]1CCCN2CCc3c([nH]c4ccccc34)[C@H]12	none (no result: GPR7 antagonist)
COC(=O)C(O)(c1ccc(N(C)C(=O)c2ccc(Cl)c(Cl)c2)cc1)C(F)(F)F (stereo not given)	GPR7 antagonist 33.0 | GPR7 antag conf 29.8 | MCHR1 antagonist inactive
Cc1ccc(C(=O)N[C@@H](C)CN2C3=NC[C@@H](Cc4ccccc4)N3C[C@H]2Cc2ccc(O)cc2)cc1Br	none
O=c1c2ccccc2nc(-c2ccccc2)n1-c1ccccc1	none
COc1ccc(C2NCc3ccc4c(c3-n3cccc32)OCO4)cc1O (stereo not given)	GPR7 antagonist 49.6 (no result: TAAR1 ag, TAAR1 antag) | GPR7 antag conf 53.2 | MCHR1 antagonist 37.0
OC(c1cccc(Cl)c1)(c1cccc(Cl)c1)C1CN2CCC1CC2 (stereo not given)	GPR7 antagonist 33.6 | GPR7 antag conf 43.6 | MCHR1 antagonist 50.6
C[C@]12CCC3[C@@H](CCC4=CC(=O)CC[C@@]43C=O)C1CCC2=O (stereo not given in full)	GPR7 antagonist 28.5 | GPR7 antag conf inactive | MCHR1 antagonist inactive
Nc1ccccc1-[n+]1c(-c2ccccc2)cc(-c2ccccc2)cc1-c1ccccc1	GPR7 antagonist 83.7 | GPR7 antag conf 76.1 | MCHR1 antagonist 65.7

Screening results: PubChem, The Scripps Research Institute Molecular Screening Center
